The results in this text go back to ChEMBL document CHEMBL1155457, “Discovery of the dual orexin receptor antagonist [(7R)-4-(5-chloro-1,3-benzoxazol-2-yl)-7-methyl-1,4-diazepan-1-yl][5-methyl-2-(2H-1,2,3-triazol-2-yl)phenyl]methanone (MK-4305) for the treatment of insomnia” (J Med Chem, 2010).

In series [1] the target is T1, Orexin receptor type 2 (Homo sapiens, UniProt O43614).
T1 sequence (O43614 whole entry): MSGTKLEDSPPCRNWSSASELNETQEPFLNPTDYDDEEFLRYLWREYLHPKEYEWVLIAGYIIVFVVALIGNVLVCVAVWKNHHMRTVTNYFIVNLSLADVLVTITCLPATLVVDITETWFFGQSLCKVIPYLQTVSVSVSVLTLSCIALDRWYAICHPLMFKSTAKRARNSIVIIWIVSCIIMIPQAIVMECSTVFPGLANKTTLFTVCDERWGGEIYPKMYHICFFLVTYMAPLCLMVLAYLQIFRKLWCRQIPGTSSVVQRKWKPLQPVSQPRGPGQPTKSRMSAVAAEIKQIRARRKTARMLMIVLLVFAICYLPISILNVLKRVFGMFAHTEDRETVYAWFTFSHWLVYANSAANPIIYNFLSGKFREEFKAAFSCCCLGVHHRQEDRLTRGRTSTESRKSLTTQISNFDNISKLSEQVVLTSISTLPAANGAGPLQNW
Put plainly: Displacement of [3H](S)-N-(2-(1H-pyrrol-1-yl)phenyl)-1-(2-(1-methyl-1H-benzo[d]imidazol-2-ylthio)acetyl)pyrrolidine-2-carboxamide from human OX2R expressed in CHO cells after 3 hrs by scintillation counting. It counts as cell-based.

Series [2] can be described thus: Volume of distribution at steady state in rat at 2 mg/kg, iv. It counts as ADME, organism-based. Also on record: dose 2 mg/kg, route intravenous. The note with it: in vivo, read-out: Vdss. The essentials: (§1)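 IV PK in DMSO vehicle: rat at 2 mg/kg, dog at 0.5 mg/kg. Clearance, Vd_ss and terminal half-life were derived from plasma levels.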
Series [3] can be described thus: Cmax in rat at 100 mg/kg, po. It counts as ADME, organism-based. The note with it: in vivo. Also on record: dose 100 mg/kg, route oral. In short, it runs like this: (§2)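 Rats dosed orally by gavage as the HCl salt in 20% TPGS. Plasma drug levels were followed to give AUC, Cmax and oral bioavailability.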
Series [4] has as its system Liver microsomes. Nature of the series: Idiosyncratic toxicity in human liver microsomes assessed GSH-derived reactive electrophilic adduct formation at 10 uM after 60 mins by UPLC/HRMS analysis relative to labetalol. Also on record: species or system Microsome. The note with it: 1 h. The essentials: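 Pooled human liver microsomes (1 mg/mL protein) were incubated 60 min at 37 °C in 100 mM potassium phosphate pH 7.4. The mix held 10 μM compound, 1 mM MgCl2, 1 mM EDTA, 5 mM GSH and 1 mM NADPH. After quenching, GSH adducts were detected by UPLC/HRMS. Summed adduct peak areas were divided by the labetalol internal-standard area.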

A short description of series [5]: AUC in dog at 3 mg/kg, po. Conditions: plasma. Also on record: dose 3 mg/kg, route oral. It counts as ADME, organism-based, Canis lupus familiaris.
Series [6] deals with Rattus norvegicus. Put plainly: Antiinsomnic activity in Sprague-Dawley rat assessed as decrease in active wake duration at 10 mg/kg/day, po […]. It counts as functional, organism-based. In short, it runs like this:
(§3)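 Rats carried telemetry implants recording ECoG/EMG (sampled at 500 Hz) and had recovered at least 2 weeks after surgery. They were on a 12:12 light cycle with lights off at 04:00. After 2 days of vehicle habituation, four rats were dosed by oral gavage in 20% aqueous TPGS at 09:00, 5 h into the active phase. The design was a one-week crossover against vehicle. Recording ran 23 h; stages were auto-scored in 30-min bins, averaged over 7 days and compared by mixed-model ANOVA at each time point.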

Series [7] relates to Rattus norvegicus. Nature of the series: Antiinsomnic activity in Sprague-Dawley rat assessed as increase in delta sleep duration at 10 mg/kg/day, po measured with 3 to 4 hrs post last dose. It counts as functional, organism-based. In short, it runs like this: as §3
Series [8] can be described thus: Cmax in dog at 3 mg/kg, po. It counts as ADME, organism-based, Canis lupus familiaris. Also on record: dose 3 mg/kg, route oral. Conditions: in vivo.
Series [9] can be described thus: Oral bioavailability in rat at 100 mg/kg. The note with it: in vivo. It counts as ADME, organism-based. The essentials:
as §2

Series [10] in a line: Volume of distribution at steady state in dog at 0.5 mg/kg, iv. It counts as ADME, organism-based, Canis lupus familiaris. Also on record: dose 0.5 mg/kg, route intravenous. The note with it: in vivo, read-out: Vdss. The essentials:
as §1

Series [11] concerns Rattus norvegicus. Nature of the series: Antiinsomnic activity in Sprague-Dawley rat assessed as increase in rapid-eye movement at 10 mg/kg/day, po measured with 3 to 4 hrs post last dose. The format is functional, organism-based. In short, it runs like this:
as §3

A short description of series [12]: AUC in rat at 100 mg/kg, po. Also on record: dose 100 mg/kg, route oral. Conditions: plasma. It counts as ADME, organism-based. In short, it runs like this:
as §2

The nature of series [13]: Clearance in dog at 0.5 mg/kg, iv. The note with it: in vivo. The format is ADME, organism-based, Canis lupus familiaris. Also on record: dose 0.5 mg/kg, route intravenous. The essentials: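 Dogs received an IV dose with DMSO as vehicle (n = 3). Clearance was derived from plasma pharmacokinetics.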
Series [14] can be described thus: Terminal half life in dog at 0.5 mg/kg, iv. Also on record: dose 0.5 mg/kg, route intravenous. The format is ADME, organism-based, Canis lupus familiaris. Conditions: in vivo, read-out: beta t1/2 (converted). The essentials: as §1
For series [15], the system named is Rattus norvegicus. Put plainly: Antiinsomnic activity in Sprague-Dawley rat assessed as decrease in light sleep duration at 10 mg/kg/day, po measured with 3 to 4 hrs post last dose. The format is functional, organism-based. The essentials: as §3
Series [16] can be described thus: Terminal half life in rat at 2 mg/kg, iv. Conditions: in vivo, read-out: beta t1/2 (converted). It counts as ADME, organism-based. Also on record: dose 2 mg/kg, route intravenous. The essentials:
as §1

For series [17], the target named is T2, Orexin/Hypocretin receptor type 1 (Homo sapiens, UniProt O43613).
T2 sequence (O43613 whole entry): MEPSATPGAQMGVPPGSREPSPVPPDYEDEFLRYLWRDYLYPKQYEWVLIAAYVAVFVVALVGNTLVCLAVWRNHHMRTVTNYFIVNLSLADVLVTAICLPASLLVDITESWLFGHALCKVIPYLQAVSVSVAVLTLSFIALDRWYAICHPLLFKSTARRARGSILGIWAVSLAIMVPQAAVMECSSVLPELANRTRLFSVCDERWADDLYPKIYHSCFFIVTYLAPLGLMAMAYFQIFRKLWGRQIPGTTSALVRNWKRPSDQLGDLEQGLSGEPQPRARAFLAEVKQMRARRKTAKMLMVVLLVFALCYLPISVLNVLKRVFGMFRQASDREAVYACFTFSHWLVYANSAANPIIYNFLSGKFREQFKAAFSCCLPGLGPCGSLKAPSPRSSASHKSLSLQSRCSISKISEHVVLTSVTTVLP
Put plainly: Displacement of [3H]N-cyclobutyl-5-methyl-N-(2-(1-methyl-1H-benzo[d]imidazol-2-ylthio)ethyl)-2-(2H-1,2,3-triazol-2-yl)benzamide from human OX1R expressed in CHO cells after 20 hrs by scintillation counting. The format is cell-based.

The target of series [18] is T1, Orexin receptor type 2. Put plainly: Antagonist activity at human OX2R expressed in CHO cells assessed as inhibition of orexin-A-induced intracellular calcium mobilization after 5 mins by FLIPR assay. It counts as functional, cell-based.
Series [19] can be described thus: Oral bioavailability in dog at 3 mg/kg. The format is ADME, organism-based, Canis lupus familiaris. The note with it: in vivo.
The target of series [20] is T2, Orexin/Hypocretin receptor type 1. Put plainly: Antagonist activity at human OX1R expressed in CHO cells assessed as inhibition of orexin-A-induced intracellular calcium mobilization after 5 mins by FLIPR assay. It counts as functional, cell-based.
The target is the same in series [21]. Put plainly: Displacement of [3H](S)-N-(biphenyl-2-yl)-1-(2-(1-methyl-1H-benzo[d]imidazol-2-ylthio)acetyl)pyrrolidine-2-carboxamide from human OX1R expressed in CHO cells after 3 hrs by scintillation counting. The format is cell-based.
Series [22] can be described thus: Clearance in rat at 10 mg/kg, iv. It counts as ADME, organism-based. Also on record: dose 10 mg/kg, route intravenous. Conditions: in vivo.
The nature of series [23]: Drug level in Sprague-Dawley rat plasma at 10 mg/kg/day, po after 1 hr. The format is ADME, organism-based. Also on record: route oral. Conditions: read-out: Drug uptake.
A short description of series [24]: Fraction unbound in rat plasma. The format is ADME, cell-free.
Series [25] can be described thus: Oral bioavailability in rat at 10 mg/kg. Conditions: in vivo. It counts as ADME, organism-based.
Series [26] is described as follows: Drug level in Sprague-Dawley rat CSF at 10 mg/kg/day, po after 1 hr. Also on record: route oral. The note with it: read-out: Drug uptake. The format is ADME, organism-based, Cerebrospinal fluid.
The nature of series [27]: Lipophilicity, log P of the compound. Conditions: octanol/water. It counts as physicochemical.

Calls of active or inactive are those of the source. No cut-off for these calls is given here.

`Cc1ccc(-n2nccn2)c(C(=O)N2CCCN(c3ncc4ccccc4n3)CC2)c1` had a Ki in [1] of 0.59 nM. In addition, the Vd in [2] is 1.08 L/kg; in series [10], 0.86 L/kg. The highest concentration (Cmax) in series [3] is 650 nM; in series [8], 1440 nM. The Ratio in series [4] came to 5. In addition, the AUC in series [5] is 1.81 µM·h; in series [12], 1.5 µM·h. Moreover, the result in series [6], in series [7], in series [11] and in series [15] was Active. Moreover, the bioavailability in [9] was determined as 2%. In addition, the clearance in [13] came to 11.6 mL/min/kg. The values for the half-life in series [14] and in series [16] were 76.8 min and 21 min, respectively.
`C[C@@H]1CCN(c2cnc3cc(F)c(F)cc3n2)CCN1C(=O)c1ccccc1-n1nccn1`: the Ki in series [1] came out at 0.25 nM; in [17], 1.8 nM; in series [21], 1.8 nM. Besides, the concentration for half-maximal inhibition (IC50) in [18] is 32 nM; in series [20], 28 nM. The Ratio in series [4] was 3.7. Moreover, the bioavailability in series [19] is 15%. In series [13], this compound had a clearance of 4.9 mL/min/kg.
Consider `Cc1ccc(-n2nccn2)c(C(=O)N2CCN(c3ncc4cc(F)ccc4n3)CC[C@H]2C)c1`, for which the clearance in series [22] was 33 mL/min/kg; in series [13] it was 5.2 mL/min/kg. The concentration at 1 h came to 20 nM in series [23] and 1000 nM in series [26]. Moreover, in series [24], the fraction unbound stood at 0.03. Moreover, the bioavailability in series [25] is 47%; in [19] it was 37%. Moreover, the outcome in series [6], in series [7], in series [11] and in [15] was Active. The logP in [27] worked out at 3.
Turning to `Cc1ccc(-n2nccn2)c(C(=O)N2CCN(c3nc4ccccc4o3)CC[C@H]2C)c1`, the results for the Ki in series [1], in series [17] and in [21] were 3.2 nM, 4.1 nM and 4.1 nM, respectively. The IC50 in series [18] is 57 nM; in series [20], 24 nM. In [13], this compound gave a clearance of 2.4 mL/min/kg.
Regarding `Cc1ccc(-n2nccn2)c(C(=O)N2CCN(c3ncc4ccccc4n3)CC[C@H]2C)c1`, the values for the Ki in [1], in series [17] and in series [21] were 0.36 nM, 0.39 nM and 0.39 nM, respectively. The IC50 in series [18] and in [20] was 30 nM in each case. Also, in [19], the bioavailability is less than 5%. Also, in [13], the clearance is 6 mL/min/kg.
On to `C[C@@H]1CCN(c2ncc3ccccc3n2)CCN1C(=O)c1ccccc1-n1nccn1`, for which the Ki in series [1] is 0.47 nM; in series [17] it was 6.2 nM; in series [21], 6.2 nM. Further, the IC50 in [18] worked out at 18 nM; in series [20], 26 nM. This compound registered a clearance in series [13] of 6.4 mL/min/kg.
With `C[C@@H]1CCN(c2ncc3c(n2)CCCC3)CCN1C(=O)c1ccccc1-n1nccn1`, the Ki in series [1] is 0.28 nM; in series [17], 0.78 nM; in series [21], 0.78 nM. Moreover, the IC50 in series [18] was found to be 28 nM; in series [20], 24 nM. Besides, the Ratio in [4] is reported as 0.7. In [13], this compound showed a clearance of 9.2 mL/min/kg.
As for `C[C@H]1CCN(c2ncc3ccccc3n2)CCN1C(=O)c1ccccc1-n1nccn1`, the Ki turned out to be 8.5 nM in [1], 54 nM in [17] and 54 nM in [21].
